Laboratory results published in the RNAGym collection of RNA variant scans (doi:10.1126/science.aae0568).
This sample holds only a part of the variants without activity.

B1: tRNA (parent)
chain: GUUCCGUUGGCGUAAUGGUAACGCGUCUCCCUCCUAAGGAGAAGACUGCGGGUUCGAGUCCCGUACGGAACG

Variants of: B1
Experiment: yeast fitness relative to wild type (ratio to wild type); higher = fitter; tRNA-Arg(CCU), competitive growth, 37 C, YPD
Summary of the method: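 The tRNA-Arg(CCU) gene variants were made by chemical synthesis with a 3% per-site mutation rate at 69 sites and inserted at the native genomic locus of Saccharomyces cerevisiae. After pooling, the strains were competed in YPD at 37°C for 24 hours in six parallel replicates. Gene amplicons from the start population and each end population were read by 100-nucleotide paired-end sequencing, and Darwinian fitness relative to wild type was taken from genotype frequency changes. Genotypes needed ≥ 100 starting reads, and estimates < 0.5 were set to 0.5.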

Point of comparison: GUUCCGUUGGCGUAAUGGUAACGCGUAGCCCUCCUAAGGAGAAGACUGCGGGUUCGAGUCCCGUACGGAACG [C27A U28G], yeast fitness 0.66. Against it:
- GUUCAGUUGGCGUAAUGGUAACGCGUCUCCCUCCUAAGGAGAAGACUGCGGGUUCGAUUCCCGUACGGAACG [C5A G58U] — higher, 0.946
- GUUCCGUUGGCGUAAUGGUAACGCGUCUCCCUCCUAAGGAGAAGACUGCGGGUUCGAGUCCCGUCAGGAACG [A65C C66A] — higher, 0.808
- GUUCCGUGGGCGUAAUGGUAACGCGUCUCCCUCCUAAGGAGAAGAGUGCGGAUUCGAGUCCCGUACGGAACG [U8G C46G G52A] — lower, ≤ 0.5
- GUUCCGUUGGCGUAAUGGUAAAGCGUGUCCCUCCUAAGGAAAAGACUGCGGGUUCGAGUCCCGUACGGAACG [C22A C27G G41A] — lower, 0.614
- GUUGCGUUGGGGAAAUGGUAACGCGUCUCCCUCCUAAGGAGAAGACUGCGGGUUCGAGGCGCGUACGGAACG [C4G C11G U13A U59G C61G] — lower, ≤ 0.5
- GUUCCGUUGGCGUAAUGGUAACGCGUCUCCGUCCUAAGGAGAAGACUGCGGGUUCGAGACCCGUUAGGAACG [C31G U59A A65U C66A] — lower, ≤ 0.5
- GUAGCGUUGGCGUAAUGGUAACGCGUCUCCCUCCUAAGGAGAAGACUGCGGGUUCGAGUCCCGUACGGAACG [U3A C4G] — higher, 0.792
- GAUCCGUUCGCGUAAGGGUAACGCGUCUCCCGCCUAAGGAGAAGACUGCGGAUUCGAGUCCCCUACGGAACG [U2A G9C U16G U32G G52A G63C] — lower, ≤ 0.5
- GUUCCGUUGGCGUAAUGGUAACGCGUCUCCCUCCUAAGGAGAAAACUGCGGGUUCGAGUCCCGUAGGGAACG [G44A C66G] — lower, 0.641
- GUUCCGUUGGCGUAGUGGUAACGCGUCUCCCUCCUAAGGAGAAGACUGCGGGUUCGAGUCCCGUACGGCACG [A15G A69C] — higher, 0.999
- GUUCCGUUAGCGUAAUGGUGACGCGUCUCCCUCCUAAGGAGAAGACUGCGGGUUCGAGACCCGUAGGGAACG [G9A A20G U59A C66G] — lower, ≤ 0.5
- GUUCCGUUGGCGUAACGGUAACGCGUCUCCCUCGUAAGGAGAAGACUGCGGGUUCGAGUCCCGUACGGAACG [U16C C34G] — lower, 0.609
- GUUCGGUUGGCGUAAUGGUAACGCGUCACCCUCCUAAGGAGAAGACUGCGGGUUCGAGUCCCGUACGGAACG [C5G U28A] — higher, 0.669
- GUUCCGUUGGCGUAAUGGUAACGCGUAUCCCUCCUAAGGAGAAGACUGCGGGUUCGACUCCCGGACGGAACG [C27A G58C U64G] — lower, ≤ 0.5
- GUUCCGUUGGCGUAAUAGUACCGCGUCUGCCUCCUAAGGAGAAGACUGCGGGUUCGAGUCCCGUACGGAUCG [G17A A21C C29G A70U] — lower, ≤ 0.5
- GUUCCGUUGGUGUAAUGGUAACGCGCCUCCCUCCUAAGGAGAAGACAGCGGGUUCGAGUCCCGUACGGAACG [C11U U26C U47A] — lower, 0.555
- GUUCCGUUGGCGUAUUGGUAACGCGUCUCCCUCCUAGGGAGAAGACUGCGGGUUCGAGUCCCGUAGGGAACG [A15U A37G C66G] — lower, ≤ 0.5
- GUUCCGUUGGCGGAAUGGUAACGCGUCUCCCUCCUAAGGAGACGACUGCGGGUACGGGUCCCGUACGGAACG [U13G A43C U54A A57G] — lower, ≤ 0.5
- GUUCCGUUGACGUAAUGGUAACGCGUCUCCCUCCUAAGGUGAAGACUGCGGGUUCGAGUCCCGUACGGAACG [G10A A40U] — higher, 0.683
- GUUCCGUUGGCGUAUUGGUAAGGCAUCUCCUUCCUAAGGAGAAGACUGCGGGUUCGCGUCCCGAACGAAACG [A15U C22G G25A C31U A57C U64A G68A] — lower, ≤ 0.5
- GUUCCGUUGGCGUAAUGGUAACGCGUCUCCCUCCUAAGGAGAAGACUGGGGGUUCGAGACCCAUACGGAACG [C49G U59A G63A] — lower, 0.564
- GUUCCGUCGGCGUAAUGGUAUCGCGUCUCCCUCCUAAGGAGAAGACUGCGGGGUCGCGUCCCGUACGGAACG [U8C A21U U53G A57C] — lower, ≤ 0.5
- GUUCCAUUGGCGGAAUGGUAACGCGUUUCCCUCCUAAGGAGAAGACUGCGGGUUCGAGUCGCGUAUGGAACG [G6A U13G C27U C61G C66U] — lower, ≤ 0.5
- GUUCCGUUCGCGUAAUGGUAACGCGUAUCUCUGCUAAGGAGAAGACUGCGGGUUCGAGUCCCGUACGGAACG [G9C C27A C30U C33G] — lower, ≤ 0.5
- GUUCCGUUGGCGUAAUGGUAACGCGUCUCCCUCCUAAGGAGGACACUGCGGGUUCGAGUCCCGUACGGAACG [A42G G44C] — higher, 0.906
- GUUCCGUUGGCGUAAUGGUAACGCGUCUCCCUCCUAAGGAGGAGACUGCGGGUUCGAGUCCCGUACGGAUCG [A42G A70U] — higher, 0.941
- GUUCCGUUGGCGUAAUGGUAACGCUUCUCACUCCUAAGGAGAAGAAUGCGGGUUCGAGUCCCGUACGGAACG [G25U C30A C46A] — lower, 0.581
- GUUCCGUUGGCGUAAUGGUAACGCGUCUCCCUCCCGAGGAGAAGACUGCGGGUUCGAGUCCCGUACGGAACG [U35C A36G] — higher, 0.931
- GUUCUGUUGGCGUAAUGGUAACGCGUCUCCCUCCUAAGGAGAAGAUUGCGGGUUACAGUCCCGUACGGAACG [C5U C46U C55A G56C] — lower, ≤ 0.5
- GUCCCGUUGGCGUAAUGGGAACGCGUGUCCCUGCUAAGGAGAAGACUGCGGGGUCGAGUCCCGUACGGAACG [U3C U19G C27G C33G U53G] — lower, 0.578
- GUUCCGUUGGCGUAAUGGUAACGCGUCUUCCUCCUAAGGAGAAGACUGCGGGUUCGAGUCCCGUACGGAACG [C29U] — higher, 0.989
- GUUCCGUUGGCGUAAUGGUAACGCGUCUCCCUCCUAAGGAAAAGACUGCAGGUUCGAGUUCCGUAGGGAACG [G41A G50A C60U C66G] — lower, ≤ 0.5
- GUUCCGUUGGCGUAAUGGUAGCACGUCUCCCUCCUAAGGAGAAGACUGCGGGUUCGCGUCCCGUCCGGACCG [A21G G23A A57C A65C A70C] — lower, ≤ 0.5
- GUUCCGUUGGCGUAAUGGUAGCGAGUCUCCCUCCUAAGGAGAAGACUGCGGGUUCGAGUCCCGUACGGUGCG [A21G C24A A69U A70G] — lower, ≤ 0.5
- GUUCUGUUGGCGUAAUGGUAACGCGUCUUCCUCGUAAGGAGAAGACUGCGGGUUCGAGUCCCGUACGGAACG [C5U C29U C34G] — lower, ≤ 0.5
- GUUCCGUAGGCGUAAUGCUAACGCCUCUCCCUCCUAAGGAGAAGACUGCGGGUUCGAGUCCCGUACGGAACG [U8A G18C G25C] — lower, ≤ 0.5
- GAUCCGUUGGCGUAAUGGUAACGCGUCCCCCUCCUAAGGAGAAGACUGCGGGUUCGAGUCCCGUACGGAACG [U2A U28C] — higher, 0.835
